HNF4A DNA FP = change in binding of human HNF4A to DNA, primary screen, biochemical, fluorescence polarization, FITC-DNA; Hepatocyte nuclear factor 4-alpha (Homo sapiens), P41235; 1 h; activity change, % at 10 µM; 360,000 tested, 0.3% active; in the data active = activity change above about 30%, passing the limit was not always enough
Neddyl block = inhibitors of cullin neddylation, primary screen, biochemical, TR-FRET, uHTS, NAE and Ubc12 | NEDD8-conjugating enzyme Ubc12 (Homo sapiens) + NEDD8-activating enzyme E1 regulatory … | inhibition, % at 25 µM | 360,000 tested, 0.58% active | AID 651699, 2012; in the data active = inhibition above about 36%
Rpn11 inh = Rpn11 (PSMD14) deubiquitinase inhibitors, primary screen, biochemical, fluorescence polarization, uHTS; human 26S proteasome, Ub4-pepOG fluorescence polarization; 20S core pre-blocked with epoxomicin; inhibition, % at 20 µM; 360,000 tested, 0.59% active;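 active = inhibition at 20 µM, scaled to each plate's controls, above about 33%, limit read from the data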
PREPL inhibitor = PREPL enzyme inhibitors, primary screen, biochemical, fluorescence polarization | inhibition, % at 5.96 µM | 320,000 tested, 0.68% active | Prolyl endopeptidase-like (Homo sapiens), Q4J6C6 | recombinant PREPL, fluorescence polarization activity-based probe; in the data active = inhibition above about 43%;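 note: 0% = enzyme with DMSO and 100% = wells lacking enzyme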
TbMetRS inhib = T. brucei MetRS inhibitors, primary screen, biochemical, luminescence; inhibition, % at 11.9 µM; 360,000 tested, 0.4% active; methionyl-tRNA synthetase (Trypanosoma brucei brucei); purified T. brucei MetRS, ATP depletion, Kinase-Glo luminescence;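 active = inhibition above a per-plate cutoff of the control wells' mean inhibition plus 3 SD, cut at about 5.5% in these data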;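 note: 0% = DMSO wells median and 100% = median of wells with control inhibitor compound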
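Assay system: T. brucei methionyl-tRNA synthetase, purified | Medium: HEPES buffer with MgCl2, KCl, DTT, spermine, BSA, pyrophosphatase | Compound: 11.9 µM single point | Incubation: 15 min enzyme-compound preincubation, 2 h reaction, 10 min detection, 25 °C | Measured by: Kinase-Glo luciferase luminescence reporting remaining unconsumed ATP | Measure: % inhibition normalized to control-well medians | Replication: Singlicate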
CSN inh = inhibitors of CSN-mediated cullin deneddylation, primary screen, biochemical, fluorescence polarization, uHTS. Purified CSN, SCF-Nedd8-OG deneddylation. inhibition, % at 12.5 µM. 360,000 tested, 0.38% active;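 active = pattern-corrected inhibition above about 35%, with an unprinted fluorescence ratio check between 0.5 and 1.5, limit read from the data, passing the limit was not always enough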;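 note: 0% = enzyme with substrate and 100% = substrate without enzyme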
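test system = HEK293T-derived human Csn5 enzyme | amount = 0.24 nM Csn5 enzyme, final concentration | medium = Tris/NaCl/DTT buffer, pH 7.5 | schedule = 90 min reaction at room temperature | signal = FP | evaluation = inhibition of Csn5 cleavage, % | compound dosing = single dose of 12.5 µM compound with 0.25% DMSO | probe or stimulus = 10 nM SCFSkp2-Nedd8OG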
TbMetRS confirm = T. brucei MetRS inhibitors, confirmation, biochemical, luminescence; shares compounds with TbMetRS inhib; T. brucei MetRS enzyme, luminescence (ATP depletion); inhibition, % at 11.9 µM; 1,400 tested, 93% active; in the data active = inhibition above about 7%
Jurkat tox = Jurkat T cell cytotoxicity, cytotoxicity control for T. brucei MetRS inhibitor project, luminescence, high throughput; shares compounds with TbMetRS inhib; Jurkat cells viability, ATP luminescence; inhibition, % at 8.3 µM; 1,400 tested, 12% active; AID 624413, 2012; in the data active = inhibition above about 15%;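 note: 0% = vehicle and 100% = reference inhibitor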
TbMetRS FP orth = T. brucei MetRS inhibitors, orthogonal assay for T. brucei MetRS inhibitor project, biochemical, fluorescence polarization | shares compounds with TbMetRS inhib | purified T. brucei MetRS | inhibition, % at 11.9 µM | 1,400 tested, 44% active; in the data active = inhibition above about 17%;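 note: 0% = vehicle wells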
Numbers without * were called inactive; . = no result shown. Most compounds without a hit are left out; they make up all but 2.4% or so of the library.

SMILES	HNF4A DNA FP	Neddyl block	Rpn11 inh	PREPL inhibitor	TbMetRS inhib	CSN inh	TbMetRS confirm	Jurkat tox	TbMetRS FP orth
COc1ccc(-c2ccc(CCC(=O)O)n2CC(C)C)cc1	3	.	17	17	-1	6	.	.	.
CC(C)(C)c1ccc(S(=O)(=O)NC(=O)C2(C)CCN2C(=O)C2(c3ccc(Cl)cc3)CC2)cc1 (stereo unspecified)	-1	1	1	.	0	3	.	.	.
O=C(CSc1nc2ccc(Cl)cc2[nH]1)NC1CCCC1	-2	2	-3	4	14*	-2	33*	1	14
Cc1ccc(NS(=O)(=O)c2c(C)[nH]c(C)c2C(=O)N2CCCCC2)c(Cl)c1	-4	3	-5	6	8.4*	-3	21*	3	7
CN(CC(=O)Nc1ccc(Cl)cc1)CC(=O)Nc1cccc(Br)c1	1	-7	0	-36	30*	0	49*	7	29*
O=[N+]([O-])c1[nH]cnc1/C=C/c1ccccc1	2	-27	-7	6	5.6*	3	10*	4	0
CS(=O)(=O)N(CC(=O)NCCSCc1ccccc1)c1ccccc1Br	3	7	-2	9	2	0	.	.	.
Cc1cccc(OCCCC(=O)Nc2ccc(Br)cc2)c1	0	-5	2	-34	34*	0	45*	0	34*
N#Cc1cnc(=S)n(-c2cc(C(F)(F)F)cc(C(F)(F)F)c2)c1N	25	-8	20	.	0	8	.	.	.
CN(CC(=O)Nc1ccc(Cl)cc1)C(=O)CCc1ccccc1	-2	0	2	-15	20*	2	39*	-5	18*
COc1cccc(-c2cnc(C(O)c3cc(Cl)cc(Cl)c3)[nH]2)c1 (stereo unspecified)	-2	2	2	.	54*	-2	78*	1	57*
CCN1C(=O)C(CC(=O)Nc2ccc(F)cc2)N(CCc2ccc(OC)cc2)C1=S (stereo unspecified)	1	3	-2	13	30*	-10	47*	-7	36*
Cc1nn(C)cc1/C=C1\SC(=S)NC1=O	-3	-21	4	-7	0	0	.	.	.
CC1(C(=O)NS(=O)(=O)Cc2ccccc2C(F)(F)F)CCN1C(=O)Cc1ccsc1 (stereo unspecified)	2	-1	2	.	0	1	.	.	.
Cc1cccc(C)c1NC(=O)CNC(=O)CCCc1c[nH]c2ccccc12	-1	11	-4	-1	-1	-2	.	.	.
CCOc1cccc(C(=O)Nc2ccccc2C(=O)N2CCOCC2)c1	7	0	-5	0	-1	2	.	.	.
C=CCn1c(NC(=O)c2ccccc2Cl)c(C#N)c2nc3ccccc3nc21	64*	.	34	27	6.8*	57*	0	-2	6
CCC(=O)Oc1ccc(NC(=O)CSCc2ccccc2)cc1	-1	0	0	-6	-1	-6	.	.	.
Cc1ccc(S(=O)(=O)/C(C#N)=C/c2c[nH]c3ccccc23)cc1	8	-4	21	11	19*	2	40*	-1	24*
COC(=O)CCC(C)N1CCC(Oc2ccc(C(=O)NCc3ccccn3)cc2)CC1 (stereo unspecified)	-4	5	-8	.	0	-1	.	.	.
N#Cc1ccc(Sc2nc3ccccc3[nH]2)cc1C#N	5	-17	-2	-5	17*	0	29*	0	14
COc1ccc(C(=O)N/C(=C\c2cccs2)c2nc3ccccc3[nH]2)cc1OC	-4	32	-6	3	8.2*	2	16*	0	2
COc1cccc(S(=O)(=O)N(C)C[C@@H]2OCc3cn(nn3)CCCC(=O)N([C@H](C)CO)C[C@H]2C)c1	-6	0	-4	.	-2	-5	.	.	.
NS(=O)(=O)c1cccc(NC(=O)CN2CCc3ccccc32)c1	1	6	11	0	9.2*	-1	9.7*	11	6
CCc1nnc(N/N=C\c2ccc(OC(C)=O)c(OC)c2)n1N	-3	-15	-6	-1	6.6*	-4	4	4	4
SMILES	HNF4A DNA FP	Neddyl block	Rpn11 inh	PREPL inhibitor	TbMetRS inhib	CSN inh	TbMetRS confirm	Jurkat tox	TbMetRS FP orth
Cc1ccc(C)c(CSc2ccc3nnc(-c4ccccn4)n3n2)c1	0	-119	-7	20	-1	-2	.	.	.
CCCCSc1nnc(-c2c[nH]c3ccccc23)n1C	-4	-4	-3	6	2	-1	.	.	.
O=C(CN1CCN(C(=O)C2CCCO2)CC1)Nc1cc(C(F)(F)F)ccc1Cl (stereo unspecified)	1	-5	-2	14	-1	0	.	.	.
Cc1ccc(NC(=O)CN2C(=O)NC(Cc3c[nH]c4ccccc34)C2=O)cc1 (stereo unspecified)	-4	1	0	16	0	-1	.	.	.
Cc1ccc(C2NC(=NCc3ccccc3)Nc3nc(C)cc(=O)n32)cc1 (stereo unspecified)	-3	8	5	-28	7.6*	-1	17*	-1	-1
Cc1ccc(NC(=O)N2C3CCCC2CC(NC(=O)C2CC2)C3)cc1 (stereo unspecified)	-2	-3	-3	16	-1	1	.	.	.
Clc1ccc2c(NCc3ccccc3)ccnc2c1	8	9	-1	-17	7.9*	-1	20*	19*	5
Cn1nccc1-c1coc2c(C(=O)N3CCOCC3)cccc12	3	3	-7	.	7.6*	1	5	-10	2
CC(=O)Nc1ccc(S(=O)(=O)N(C)CC(=O)OCC(=O)N(C)C2CCS(=O)(=O)C2)cc1 (stereo unspecified)	-1	0	-13	15	-1	5	.	.	.
COc1ccc(C(=O)NCCNc2nc3cc(C)cc(C)c3cc2C#N)nc1	2	-303	.	.	0	2	.	.	.
O=C(NCCc1nc2ccccc2[nH]1)c1ccc(Cl)c([N+](=O)[O-])c1	0	-15	1	3	94*	-1	100*	6	97*
COc1cccc(CNC(=O)CSc2nnc3c(n2)[nH]c2ccc(F)cc23)c1	1	-12	-2	-7	1	1	.	.	.
